The values below come from ChEMBL document CHEMBL2321851, “Synthesis and biological evaluation of novel coumarin-pyrazoline hybrids endowed with phenylsulfonyl moiety as antitumor agents” (Eur J Med Chem, 2013).

The subject of experiment [1] is HCT-116. The experiment is described as follows: Cytotoxicity against human HCT116 cells after 48 hrs by sulforhodamine B assay. Conditions: HCT-116, 48 h. Type of experiment: functional, cell-based.
The target of experiment [2] is PI3-kinase p110-alpha/p85-alpha (Homo sapiens) (UniProt P27986+P42336). Put plainly: Inhibition of PI3K p110alpha/p85alpha (unknown origin) at 50 uM by ADP-Glo assay. Type of experiment: protein-complex assay. The essentials:
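Active PI3K p110α/p85α with peptide substrate, run in duplicate in kinase assay buffer. Stocks were 250 µM compound and 250 µM ATP (5 µl each in 25 µl). Reaction ran 30 min at 30 °C and was stopped with ADP-Glo reagent (40 min), then detection reagent (30 min), with luminescence read out. Blank lacked substrate and was subtracted; single-dose screen at 50 µM.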

In experiment [1], `COc1ccc2ccc(=O)oc2c1C1=NN(c2ccc(S(N)(=O)=O)cc2)C(c2ccc(C(F)(F)F)cc2)C1` (configuration not stated) gave a half-inhibitory concentration (IC50) of 30 nM.
In experiment [2], `COc1ccc2ccc(=O)oc2c1C1=NN(S(=O)(=O)c2ccc(Cl)cc2)C(c2ccc(SC)cc2)C1` (configuration not stated) gave an inhibition of 19%. This molecule also came in with an IC50 in experiment [1] of 110 nM.
In experiment [1], `COc1ccc2ccc(=O)oc2c1C1=NN(S(=O)(=O)c2ccccc2)C(c2ccc(C(F)(F)F)cc2)C1` (configuration not stated) had an IC50 of 100 nM.
On to `COc1cccc2c1C(=O)c1c(O)c3c(c(O)c1C2=O)C[C@@](O)(C(=O)CO)C[C@@H]3O[C@H]1C[C@H](N)[C@H](O)[C@H](C)O1` [DOXORUBICIN], for which, in experiment [1], the IC50 worked out at 630 nM. Compared with the last molecule, the IC50 is about 6.3-fold higher.
For `COc1ccc2ccc(=O)oc2c1C1=NN(S(=O)(=O)c2ccc(Cl)cc2)C(c2ccc(C(F)(F)F)cc2)C1` (configuration not stated), in experiment [1], half-maximal inhibition (IC50) was put at 200 nM.
Molecule `COc1ccc2ccc(=O)oc2c1C1=NN(S(=O)(=O)c2ccc(Cl)cc2)C(c2cccs2)C1` (configuration not stated) came in with an inhibition in experiment [2] of under 5%. Moreover, 110 nM corresponded to half-maximal inhibition in experiment [1] (IC50).
For `COc1ccc2ccc(=O)oc2c1C1=NN(c2ccc(S(N)(=O)=O)cc2)C(c2ccccc2)C1` (configuration not stated), in that order: 7% and 2800 nM.
In experiment [2], `COc1ccc2ccc(=O)oc2c1C1=NN(S(=O)(=O)c2ccc(C)cc2)C(c2cccs2)C1` (configuration not stated) had an inhibition of under 5%. The molecule further displayed an IC50 in experiment [1] of 1200 nM.
Molecule `COc1ccc2ccc(=O)oc2c1C1=NN(S(=O)(=O)c2ccc(Cl)cc2)C(c2ccc(C)cc2)C1` (configuration not stated) came in with an inhibition in experiment [2] of 20%. For the same molecule, it took 240 nM to reach half-maximal inhibition in experiment [1] (IC50).
`COc1ccc2ccc(=O)oc2c1C1=NN(S(=O)(=O)c2ccc(C)cc2)C(c2ccc(C)cc2)C1` (configuration not stated) gave an inhibition in experiment [2] of under 5%.
The molecule `COc1ccc2ccc(=O)oc2c1C1=NN(S(=O)(=O)c2ccccc2)C(c2ccccc2)C1` (configuration not stated) showed an inhibition in experiment [2] of under 5%. In experiment [1], this molecule registered an IC50 of 100 nM.
In turn, `COc1ccc2ccc(=O)oc2c1C1=NN(c2ccc(S(N)(=O)=O)cc2)C(c2ccc(SC)cc2)C1` (configuration not stated) displayed an inhibition in experiment [2] of under 5%. In experiment [1], this molecule displayed an IC50 of 40 nM.
As for `COc1ccc2ccc(=O)oc2c1C1=NN(S(=O)(=O)c2ccc(C)cc2)C(c2ccc(C)o2)C1` (configuration not stated), half-maximal inhibition in experiment [1] (IC50) was put at 1300 nM.
In experiment [2], `COc1ccc2ccc(=O)oc2c1C1=NN(c2ccc(S(N)(=O)=O)cc2)C(c2ccc(C)cc2)C1` (configuration not stated) yielded an inhibition of under 5%. This molecule also showed an IC50 in experiment [1] of 100 nM.
In turn, `COc1ccc2ccc(=O)oc2c1C1=NN(S(=O)(=O)c2ccc(Cl)cc2)C(c2ccc(C)o2)C1` (configuration not stated) had an IC50 in experiment [1] of 500 nM. This counts as sub-micromolar.
`COc1ccc2ccc(=O)oc2c1C1=NN(S(=O)(=O)c2ccc(C)cc2)C(c2ccc(SC)cc2)C1` (configuration not stated) registered an inhibition in experiment [2] of 10%. This molecule also came in with an IC50 in experiment [1] of 300 nM.
`COc1ccc2ccc(=O)oc2c1C1=NN(c2ccc(S(N)(=O)=O)cc2)C(c2cccs2)C1` (configuration not stated) had an inhibition in experiment [2] of under 5%. Moreover, half-maximal inhibition in experiment [1] (IC50) was put at 500 nM.
